Reference: ChEMBL document CHEMBL2016559, “Synthesis and cytotoxic activity evaluation of dihydrocucurbitacin B and cucurbitacin B derivatives” (Bioorg Med Chem, 2012)

What was measured:
[1] = test system: A549; test: Cytotoxicity against human A549 cells after 72 hrs by MTT assay; assay type: functional, cell-based; conditions: A549, 72 h
Method in brief: (§1)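 A549 human NSCLC cells kept in MEM with 10% FBS, penicillin/streptomycin and amphotericin B at 37 °C under humidified 5% CO2. Seeded at 1x10⁴ cells/well and left 24 h, then exposed to a range of concentrations for 48 h or 72 h at 37 °C. MTT (1 mg/mL) added for 4 h, formazan dissolved in DMSO, absorbance read at 540 nm. IC50 taken against untreated controls by log(compound) vs normalized response (variable slope) fit, with 95% CI.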

[2] = test system: A549; test: Ratio of IC50 for human A549 cells after 48 hrs to IC50 for human A549 cells after 72 hrs; assay type: functional
Method in brief: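 Ratio of the 48 h to the 72 h IC50 in A549 cells. Both IC50s come from the MTT assay (1x10⁴ cells/well, 24 h attachment, then 48 h or 72 h compound exposure). Each was fitted by log(compound) vs normalized response nonlinear regression (variable slope), relative to untreated controls.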

[3] = test system: A549; test: Cytotoxicity against human A549 cells after 48 hrs by MTT assay; assay type: functional, cell-based; conditions: A549, 48 h; method in brief: as §1

| SMILES | IC50 [1] [µM] | Ratio IC50 [2] | IC50 [3] [µM] |
| --- | --- | --- | --- |
| CC(=O)OC(C)(C)CCC(=O)[C@](C)(O)[C@H]1C(=O)C[C@@]2(C)[C@@H]3CC=C4[C@@H](C[C@H](O)C(=O)C4(C)C)[C@]3(C)C(=O)C[C@]12C | 26.5 | 2.1 | 54.4 |
| CC(=O)OC(C)(C)CCC(=O)[C@](C)(O)[C@H]1C(=O)C[C@@]2(C)[C@@H]3CC=C4[C@@H](C=C(O)C(=O)C4(C)C)[C@]3(C)C(=O)C[C@]12C | > 100 | – | > 100 |
| CC(=O)O[C@H]1C[C@@H]2C(=CC[C@@H]3[C@@]2(C)C(=O)C[C@]2(C)[C@@H]([C@@](C)(O)C(=O)CCC(C)(C)OC(C)=O)[C@H](OC(C)=O)C[C@@]32C)C(C)(C)C1=O | 72.5 | – | > 100 |
| CC(=O)OC(C)(C)CCC(=O)[C@](C)(O)[C@H]1[C@H](OC(=O)CCC(=O)O)C[C@@]2(C)[C@@H]3CC=C4[C@@H](C[C@H](OC(=O)CCC(=O)O)C(=O)C4(C)C)[C@]3(C)C(=O)C[C@]12C | > 100 | – | > 100 |
| CC(=O)O[C@H]1C[C@@H]2C(=CC[C@@H]3[C@@]2(C)C(=O)C[C@]2(C)[C@@H]([C@@](C)(O)C(=O)/C=C/C(C)(C)OC(C)=O)[C@H](OC(C)=O)C[C@@]32C)C(C)(C)C1=O | 2.64 | 5.5 | 14.7 |
| CC(=O)OC(C)(C)CCC(=O)[C@](C)(O)[C@H]1[C@H](O)C[C@@]2(C)[C@@H]3CC=C4[C@@H](C[C@H](OC(=O)c5ccccc5)C(=O)C4(C)C)[C@]3(C)C(=O)C[C@]12C | > 100 | – | > 100 |
| CC(=O)OC(C)(C)CCC(=O)[C@](C)(O)[C@H]1[C@H](OC(=O)c2ccccc2)C[C@@]2(C)[C@@H]3CC=C4[C@@H](C[C@H](OC(=O)c5ccccc5)C(=O)C4(C)C)[C@]3(C)C(=O)C[C@]12C | > 100 | – | > 100 |
| CC(=O)OC(C)(C)CCC(=O)[C@](C)(O)[C@H]1[C@H](OC(=O)n2ccnc2)C[C@@]2(C)[C@@H]3CC=C4[C@@H](C[C@H](OC(=O)n5ccnc5)C(=O)C4(C)C)[C@]3(C)C(=O)C[C@]12C | > 100 | – | > 100 |
| CC(=O)O[C@@H]1C[C@@]2(C)[C@@H]3CC=C4[C@@H](C[C@H](Sc5ccccc5)C(=O)C4(C)C)[C@]3(C)C(=O)C[C@]2(C)[C@H]1[C@@](C)(O)C(=O)CCC(C)(C)OC(C)=O | > 100 | – | > 100 |
| CC(=O)O[C@@H]1C[C@@]2(C)[C@@H]3CC=C4[C@@H](C[C@H](SC(C)=O)C(=O)C4(C)C)[C@]3(C)C(=O)C[C@]2(C)[C@H]1[C@@](C)(O)C(=O)CCC(C)(C)OC(C)=O | > 100 | – | > 100 |
| CC(=O)OC(C)(C)CCC(=O)[C@](C)(O)[C@H]1[C@H](O)C[C@@]2(C)[C@@H]3CC=C4[C@@H](Cc5sc(N)nc5C4(C)C)[C@]3(C)C(=O)C[C@]12C | > 100 | – | > 100 |
| CC(=O)OC(C)(C)/C=C/C(=O)[C@](C)(O)[C@H]1[C@H](O)C[C@@]2(C)[C@@H]3CC=C4[C@@H](Cc5sc(N)nc5C4(C)C)[C@]3(C)C(=O)C[C@]12C | 11.5 | 2.5 | 28.8 |
| CC(=O)OC(C)(C)CCC(=O)[C@](C)(O)[C@H]1[C@H](O)C[C@@]2(C)[C@@H]3CC=C4[C@@H](C[C@H](Br)C(=O)C4(C)C)[C@]3(C)C(=O)C[C@]12C | 29.1 | 1.2 | 34.9 |
| CC(=O)OC(C)(C)/C=C/C(=O)[C@](C)(O)[C@H]1[C@H](O)C[C@@]2(C)[C@@H]3CC=C4[C@@H](C[C@H](Br)C(=O)C4(C)C)[C@]3(C)C(=O)C[C@]12C | 0.12 | 11.1 | 1.33 |
| CC(=O)OC(C)(C)CCC(=O)[C@](C)(O)[C@H]1[C@H](O)C[C@@]2(C)[C@@H]3CC=C4[C@@H](C=C(N)C(=O)C4(C)C)[C@]3(C)C(=O)C[C@]12C | > 100 | – | > 100 |
| CC(=O)O[C@@H]1C[C@@]2(C)[C@@H]3CC=C4[C@@H](C=C(N)C(=O)C4(C)C)[C@]3(C)C(=O)C[C@]2(C)[C@H]1[C@@](C)(O)C(=O)CCC(C)(C)OC(C)=O | 55.2 | – | > 100 |
| CC(=O)OC(C)(C)/C=C/C(=O)[C@](C)(O)[C@H]1[C@H](O)C[C@@]2(C)[C@@H]3CC=C4[C@@H](C=C(N)C(=O)C4(C)C)[C@]3(C)C(=O)C[C@]12C | 0.12 | 3.5 | 0.42 |

| SMILES | IC50 [1] [µM] | Ratio IC50 [2] | IC50 [3] [µM] |
| --- | --- | --- | --- |
| CC(=O)OC(C)(C)CCC(=O)[C@](C)(O)[C@H]1[C@H](OC(=S)n2ccnc2)C[C@@]2(C)[C@@H]3CC=C4[C@@H](C[C@H](OC(=S)n5ccnc5)C(=O)C4(C)C)[C@]3(C)C(=O)C[C@]12C | 6.9 | 2.1 | 14.7 |
| CC(=O)OC(C)(C)CCC(=O)[C@](C)(O)[C@H]1[C@H](O)C[C@@]2(C)[C@@H]3CC=C4[C@@H](CCC(=O)C4(C)C)[C@]3(C)C(=O)C[C@]12C | 66.7 | – | > 100 |
| CC(=O)OC(C)(C)CCC(=O)[C@](C)(O)[C@H]1CC[C@@]2(C)[C@@H]3CC=C4[C@@H](CCC(=O)C4(C)C)[C@]3(C)C(=O)C[C@]12C | 11.5 | – | > 100 |
| CC(=O)[C@H]1[C@H](OC(=O)c2ccccc2)C[C@@]2(C)[C@@H]3CC=C4[C@@H](C[C@H](OC(=O)c5ccccc5)[C@@H](O)C4(C)C)[C@]3(C)C(=O)C[C@]12C | > 100 | – | > 100 |
| CC(=O)[C@H]1[C@H](O)C[C@@]2(C)[C@@H]3CC=C4[C@@H](C=C(O)C(=O)C4(C)C)[C@]3(C)C(=O)C[C@]12C | > 100 | – | > 100 |
| CC(=O)OC(C)(C)/C=C/[C@H](O)[C@](C)(O)[C@H]1[C@H](O)C[C@@]2(C)[C@@H]3CC=C4[C@@H](C[C@H](O)[C@@H](O)C4(C)C)[C@]3(C)C(=O)C[C@]12C | > 100 | – | > 100 |
| CC(=O)O[C@H]1C[C@@H]2C(=CC[C@@H]3[C@@]2(C)C(=O)C[C@]2(C)[C@@H]([C@@](C)(OC(=O)C(F)(F)F)C(=O)CCC(C)(C)OC(C)=O)[C@H](OC(C)=O)C[C@@]32C)C(C)(C)C1=O | > 100 | – | > 100 |
| CC(=O)O[C@H]1C[C@@H]2C(=CC[C@@H]3[C@@]2(C)C(=O)C[C@]2(C)[C@@H]([C@@](C)(O)C(=O)CC=C(C)C)[C@H](OC(C)=O)C[C@@]32C)C(C)(C)C1=O | 42.6 | – | > 100 |
| CC(=O)OC(C)(C)CCC(=O)[C@](C)(O)[C@H]1[C@H](O)C[C@@]2(C)[C@@H]3CC=C4[C@@H](C=CC(=O)C4(C)C)[C@]3(C)C(=O)C[C@]12C | 77.7 | 1.1 | 87.8 |
| CC(=O)O[C@H]1C[C@@H]2C(=CC(=O)[C@@H]3[C@@]2(C)C(=O)C[C@]2(C)[C@@H]([C@@](C)(O)C(=O)CCC(C)(C)OC(C)=O)[C@H](OC(C)=O)C[C@@]32C)C(C)(C)C1=O | > 100 | – | > 100 |
| CC(=O)OC(C)(C)CCC(=O)[C@](C)(O)[C@H]1[C@H](O)C[C@@]2(C)[C@@H]3CC=C4[C@@H](C=C(O)C(=O)C4(C)C)[C@]3(C)C(=O)C[C@]12C | > 100 | – | > 100 |
| CC(=O)OC(C)(C)CCC(=O)[C@](C)(O)[C@H]1[C@H](O)C[C@@]2(C)[C@@H]3CC=C4[C@@H](C[C@H](O)C(=O)C4(C)C)[C@]3(C)C(=O)C[C@]12C [23,24-DIHYDROCUCURBITACIN B] | 12.1 | 1.6 | 19.9 |
| CC(=O)OC(C)(C)/C=C/C(=O)[C@](C)(O)[C@H]1[C@H](O)C[C@@]2(C)[C@@H]3CC=C4[C@H](C[C@H](O)C(=O)C4(C)C)[C@]3(C)C(=O)C[C@]12C [CUCURBITACIN B] | 0.04 | 3.3 | 0.13 |
| COc1cccc2c1C(=O)c1c(O)c3c(c(O)c1C2=O)C[C@@](O)(C(=O)CO)C[C@@H]3O[C@H]1C[C@H](N)[C@H](O)[C@H](C)O1 [DOXORUBICIN] | 1.18 | 3.1 | 3.69 |
| CC(=O)[C@H]1[C@H](O)C[C@@]2(C)[C@@H]3CC=C4[C@@H](C[C@H](O)[C@@H](O)C4(C)C)[C@]3(C)C(=O)C[C@]12C [HEXANORCUCURBITACIN F] | > 100 | – | > 100 |
| CC(=O)O[C@H]1C(=O)[C@@]2(C)[C@H]([C@H](OC(=O)c3ccccc3)[C@]3(O)C[C@H](OC(=O)[C@H](O)[C@@H](NC(=O)c4ccccc4)c4ccccc4)C(C)=C1C3(C)C)[C@]1(OC(C)=O)CO[C@@H]1C[C@@H]2O [PACLITAXEL] | 0.19 | 6.1 | 1.16 |
